In data set [1] the test system is Rattus norvegicus. The data set is described as follows: Diuretic activity was measured in saline (20mL/kg, po)-loaded rat as urine volume collected for 6 hr at 10 mg/kg dose po. Type of data set: functional. An outline of the steps: (§1)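 Male Sprague–Dawley rats, food withheld 18 h, saline-loaded (20 mL/kg po), then given compound orally as a suspension in 0.5% methyl cellulose; vehicle-dosed controls. Urine collected over 6 h for volume (mL/kg), Na+ and K+ output (μequiv/kg). n = 3 (n = 1 for some vehicle groups); means ± SEM, significance vs vehicle at p < 0.05 / p < 0.01.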

Data set [2] deals with Rattus norvegicus. The data set is described as follows: Diuretic activity was measured in saline (20mL/kg, po)-loaded rat as potassium output at 10 mg/kg dose po. Type of data set: functional, organism-based. More on the design: dose 10 mg/kg. The following applies: Urine. An outline of the steps:
as §1

Data set [3] deals with Rattus norvegicus. The data set is described as follows: Diuretic activity was measured in saline (20mL/kg, po)-loaded rat as sodium output at 10 mg/kg dose po. Type of data set: functional, Urine. The method, boiled down: as §1
For data set [4], the system named is Rattus norvegicus. The data set is described as follows: Diuretic activity was measured in saline (20mL/kg, po)-loaded rat as sodium output at 1 mg/kg dose po. Format: functional, Urine. The method, boiled down:
as §1

Data set [5] has as its system Rattus norvegicus. The data set is described as follows: Diuretic activity was measured in saline (20mL/kg, po)-loaded rat as urine volume collected for 6 hr at 1 mg/kg dose po. Type of data set: functional. The method, boiled down: as §1
In data set [6] the test system is Rattus norvegicus. The data set is described as follows: Diuretic activity was measured in saline (20mL/kg, po)-loaded rat as urine volume collected for 6 h at 3.2 mg/kg dose po. Format: functional. An outline of the steps: as §1
For data set [7], the system named is Rattus norvegicus. The data set is described as follows: Diuretic activity was measured in saline (20mL/kg, po)-loaded rat as potassium output at 1 mg/kg dose po. Format: functional, organism-based. The note with it: Urine. The arrangement: dose 1 mg/kg. The method, boiled down: as §1
In data set [8] the test system is Rattus norvegicus. The data set is described as follows: Diuretic activity was measured in saline (20mL/kg, po)-loaded rat as potassium output at 3.2 mg/kg dose po. Format: functional, organism-based. More on the design: dose 3.2 mg/kg. The note with it: Urine. The method, boiled down:
as §1

Data set [9] has as its system Rattus norvegicus. The data set is described as follows: Diuretic activity was measured in saline (20mL/kg, po)-loaded rat as sodium output at 3.2 mg/kg dose po. Type of data set: functional, Urine. An outline of the steps: as §1
Data set [10] relates to Rattus norvegicus. The data set is described as follows: Diuretic activity was measured in saline (20mL/kg, po)-loaded rat as sodium output at 0.32 mg/kg dose po. Type of data set: functional, Urine. An outline of the steps: as §1
For data set [11], the system named is Rattus norvegicus. The data set is described as follows: Diuretic activity was measured in saline (20mL/kg, po)-loaded rat as urine volume collected for 6 hr at 0.32 mg/kg dose po. Format: functional. The method, boiled down: as §1
Data set [12] addresses T1, Adenosine receptor A1 (Rattus norvegicus, UniProt P25099).
T1 sequence (P25099 whole entry): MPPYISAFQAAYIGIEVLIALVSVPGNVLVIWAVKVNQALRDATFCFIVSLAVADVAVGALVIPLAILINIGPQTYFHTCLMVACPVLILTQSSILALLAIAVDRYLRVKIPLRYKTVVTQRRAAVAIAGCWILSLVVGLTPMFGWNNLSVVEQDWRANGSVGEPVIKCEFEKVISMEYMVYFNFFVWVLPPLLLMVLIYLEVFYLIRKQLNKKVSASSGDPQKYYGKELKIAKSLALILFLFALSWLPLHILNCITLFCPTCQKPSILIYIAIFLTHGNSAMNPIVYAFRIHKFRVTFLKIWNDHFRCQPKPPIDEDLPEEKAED
The data set is described as follows: Adenosine A1 receptor binding using [3H][…] in rat cortical membranes. Format: cell membranes. An outline of the steps:
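Displacement of [3H]DPCPX binding in rat cortical membranes. Values are means ± 95% confidence limits from at least three independent experiments.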

The nature of data set [13]: Oral bioavailability in rat (fasted). Type of data set: ADME, organism-based. The following applies: in vivo. An outline of the steps:
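Fasted rats given a single oral dose of compound suspended in 0.5% methyl cellulose solution, 3.2 or 10 mg/kg depending on compound, n = 3–4 per group.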

The nature of data set [14]: solubility in water (ug/mL) at 37 degree C. Type of data set: physicochemical. The following applies: read-out: S. An outline of the steps:
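Aqueous solubility measured in water at 37 °C; sodium salt form used for one compound.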

The target in data set [15] is T2, Adenosine receptor A1 (Homo sapiens, UniProt P30542).
T2 sequence (P30542 whole entry): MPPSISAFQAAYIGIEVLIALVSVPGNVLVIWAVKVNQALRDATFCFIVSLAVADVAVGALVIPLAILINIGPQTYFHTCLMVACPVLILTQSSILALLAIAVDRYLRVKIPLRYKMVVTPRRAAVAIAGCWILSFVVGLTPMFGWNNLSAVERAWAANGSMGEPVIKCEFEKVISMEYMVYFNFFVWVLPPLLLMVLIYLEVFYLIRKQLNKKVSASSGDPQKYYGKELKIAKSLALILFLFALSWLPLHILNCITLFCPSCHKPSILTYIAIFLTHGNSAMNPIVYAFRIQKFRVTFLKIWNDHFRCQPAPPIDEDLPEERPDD
The data set is described as follows: Adenosine A1 receptor binding using [3H]DPCPX in human cortical membranes. Type of data set: cell membranes.

Data set [16] concerns the target T3, Adenosine receptor A1 (Rattus norvegicus) (UniProt P25099).
T3 sequence (whole entry): T1 sequence (P25099 whole entry)

The test system of data set [17] is Rattus norvegicus. The data set is described as follows: Diuretic activity was measured in saline (20mL/kg, po)-loaded rat as sodium output at 0.032 mg/kg dose po. Type of data set: functional, Urine. An outline of the steps:
as §1

Data set [18] concerns Rattus norvegicus. The data set is described as follows: Diuretic activity was measured in saline (20mL/kg, po)-loaded rat as urine volume collected for 6 hr at 0.032 mg/kg dose po. Type of data set: functional. An outline of the steps: as §1
The test system of data set [19] is Rattus norvegicus. The data set is described as follows: Diuretic activity was measured in saline (20mL/kg, po)-loaded rat as sodium output at 0.1 mg/kg dose po. Format: functional, Urine. The method, boiled down:
as §1

The target of data set [20] is T1, Adenosine receptor A1. The data set is described as follows: Adenosine A1 receptor using [3H][…] in rat cortical membranes. Type of data set: cell membranes.
The subject of data set [21] is Rattus norvegicus. The data set is described as follows: Diuretic activity was measured in saline (20mL/kg, po)-loaded rat as urine volume collected for 6 hr at 0.1 mg/kg dose po. Format: functional. An outline of the steps: as §1
In the next data set the target is Adenosine A2 receptor (Rattus norvegicus, UniProt P29276+P30543). The data set is described as follows: Adenosine A2 receptor binding using [3H]CGS-21680 in rat striatal membranes. Type of data set: cell membranes, Striatum, Membrane. The method, boiled down: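 Radioligand displacement of [3H]CGS 21680 from rat striatal membranes. Values are means ± 95% confidence limits from at least three independent experiments.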

Converted amounts (≈) assume the structure as drawn.

Compound `Cn1nc(-c2c(-c3ccccc3)nn3ccccc23)ccc1=O` yielded a Urine volume in the data set on Rattus norvegicus [1] of 30 mL/kg. In the data set with Rattus norvegicus [2], this compound yielded a K of 891 u equiv kg-1. In the data set with Rattus norvegicus [3], this compound had a Na of 4870 u equiv kg-1.

As for `c1ccc(-c2nn3ccccc3c2-c2ccnnc2)cc1`, the Urine volume worked out at 38 mL/kg with Rattus norvegicus [1], 23.8 mL/kg with Rattus norvegicus [5] and 29.5 mL/kg with Rattus norvegicus [6]. For the same compound, the Na is 2800 u equiv kg-1 in the data set with Rattus norvegicus [4], 5110 u equiv kg-1 with Rattus norvegicus [3] and 3770 u equiv kg-1 in the data set on Rattus norvegicus [9]. Besides, the K in the data set with Rattus norvegicus [7] amounted to 569 u equiv kg-1; in the data set on Rattus norvegicus [2], 907 u equiv kg-1; in the data set on Rattus norvegicus [8], 667 u equiv kg-1.

`O=c1ccc(-c2c(-c3ccccc3)nn3ccccc23)nn1CCO`: the Urine volume in the data set with Rattus norvegicus [1] came out at 40.4 mL/kg. In addition, the K in the data set with Rattus norvegicus [2] stood at 942 u equiv kg-1. Also, the Na in the data set on Rattus norvegicus [3] turned out to be 5930 u equiv kg-1.

For the compound `CCCn1nc(-c2c(-c3ccccc3)nn3ccccc23)ccc1=O`, the Urine volume in the data set with Rattus norvegicus [1] came to 36.8 mL/kg. This compound displayed a K in the data set on Rattus norvegicus [2] of 972 u equiv kg-1. This compound also registered a Na in the data set on Rattus norvegicus [3] of 5510 u equiv kg-1.

On to `Oc1ccc(-c2c(-c3ccccc3)nn3ccccc23)nn1`, for which the Urine volume in the data set on Rattus norvegicus [1] is 33.3 mL/kg. This compound yielded a K in the data set on Rattus norvegicus [2] of 826 u equiv kg-1. The compound further yielded a Na in the data set on Rattus norvegicus [3] of 4640 u equiv kg-1.

Take `O=c1ccc(-c2c(-c3ccccc3)nn3ccccc23)nn1CCCO`: in the data set with Rattus norvegicus [1], the Urine volume was 37.9 mL/kg. This compound yielded a K with Rattus norvegicus [2] of 964 u equiv kg-1. In addition, the Na with Rattus norvegicus [3] amounted to 5160 u equiv kg-1.

As usually defined, the Ki is the equilibrium dissociation constant of an inhibitor or competing ligand from its target. High values mean weaker binding, low ones tighter binding. Usually bioavailability stands for dose-corrected exposure relative to a reference, in per cent. A higher bioavailability goes with much systemic uptake. With `O=C(/C=C/c1c(-c2ccccc2)nn2ccccc12)N1CCCC[C@@H]1CCO` [FK453], the Urine volume with Rattus norvegicus [1] came out at 44.4 mL/kg; with Rattus norvegicus [11], 18 mL/kg; with Rattus norvegicus [5], 24.6 mL/kg; in the data set on Rattus norvegicus [6] it was 31.9 mL/kg. For the same compound, the Na was found to be 2350 u equiv kg-1 in the data set with Rattus norvegicus [10], 3290 u equiv kg-1 in the data set with Rattus norvegicus [4], 5820 u equiv kg-1 with Rattus norvegicus [3] and 4110 u equiv kg-1 in the data set on Rattus norvegicus [9]. Moreover, the Ki at Adenosine receptor A1 [12] and at Adenosine receptor A1 [15] was 0.49 nM in each case. This compound gave a bioavailability in [13] of 8.8%. Moreover, the K was 833 u equiv kg-1 with Rattus norvegicus [7], 1070 u equiv kg-1 in the data set on Rattus norvegicus [2] and 831 u equiv kg-1 in the data set with Rattus norvegicus [8]. In addition, in data set [14], the solubility was 0.0119 mg/mL (≈ 0.0317 mM).

The compound `O=C(O)CCCn1nc(-c2c(-c3ccccc3)nn3ccccc23)ccc1=O` yielded a UV with Rattus norvegicus [1] of 38.6 mL/kg. The Na was 5260 u equiv kg-1 in the data set on Rattus norvegicus [4], 2390 u equiv kg-1 in the data set with Rattus norvegicus [17], 3860 u equiv kg-1 with Rattus norvegicus [19] and 5680 u equiv kg-1 in the data set on Rattus norvegicus [3]. In addition, the Urine volume came out at 26.4 mL/kg in data set [16], 15.6 mL/kg in the data set with Rattus norvegicus [18] and 26.4 mL/kg in the data set on Rattus norvegicus [21]. For the same compound, in [13], the bioavailability amounted to 78%. For the same compound, the K is 967 u equiv kg-1 in the data set on Rattus norvegicus [7] and 1150 u equiv kg-1 in the data set with Rattus norvegicus [2]. At Adenosine receptor A1 [20], the affinity corresponds to a Ki of 6.61 nM. The solubility in data set [14] came out at 10 mg/mL (≈ 26.7 mM). For the same compound, at Adenosine A2 receptor, the “Log Ki” value was -5.92.

On to `O=C(O)CCn1nc(-c2c(-c3ccccc3)nn3ccccc23)ccc1=O`, for which the Urine volume worked out at 31.4 mL/kg in the data set on Rattus norvegicus [1], 19.1 mL/kg in the data set on Rattus norvegicus [5] and 28.1 mL/kg in the data set with Rattus norvegicus [6]. For the same compound, the Na with Rattus norvegicus [4] came to 3350 u equiv kg-1; in the data set with Rattus norvegicus [3], 5260 u equiv kg-1; with Rattus norvegicus [9], 4860 u equiv kg-1. Further, the K stood at 790 u equiv kg-1 in the data set with Rattus norvegicus [7], 901 u equiv kg-1 in the data set with Rattus norvegicus [2] and 904 u equiv kg-1 in the data set with Rattus norvegicus [8].

The compound `c1ccc(-c2nn3ccccc3c2-c2ccncc2)cc1` displayed a Urine volume in the data set on Rattus norvegicus [1] of 34.2 mL/kg. The compound also registered a K in the data set on Rattus norvegicus [2] of 975 u equiv kg-1. The compound further registered a Na with Rattus norvegicus [3] of 5110 u equiv kg-1.

In turn, `O=C(O)CCCCn1nc(-c2c(-c3ccccc3)nn3ccccc23)ccc1=O` came in with a Urine volume in the data set with Rattus norvegicus [1] of 36.3 mL/kg. This compound also returned a K in the data set with Rattus norvegicus [2] of 977 u equiv kg-1. Besides, the Na in the data set on Rattus norvegicus [3] is listed as 4510 u equiv kg-1.
